From PubChem BioAssay
The source made the active and inactive calls.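 How the source made its calls, unless noted: active means fluorescence slope after compound addition differing from the mean of all tested samples at 99.7% confidence, mostly higher but some lower; inactive means the rest.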

target: Voltage-gated potassium channel subunit beta-2 (Rattus norvegicus) (UniProt P62483); experiment: KvBeta positive modulators, primary screen, biochemical, NADPH fluorescence (AID 623;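 active means NADPH fluorescence slope more negative than the mean of all samples by about 3 SD, 99.7% confidence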;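 further: fluorescence intensity change per second fitted from 20 to 320 s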); settings: Recombinant KvBeta, NADPH fluorescence decrease slope, 10 min; at 10 µM; hits give low values
Sequence (P62483 whole entry, looked up): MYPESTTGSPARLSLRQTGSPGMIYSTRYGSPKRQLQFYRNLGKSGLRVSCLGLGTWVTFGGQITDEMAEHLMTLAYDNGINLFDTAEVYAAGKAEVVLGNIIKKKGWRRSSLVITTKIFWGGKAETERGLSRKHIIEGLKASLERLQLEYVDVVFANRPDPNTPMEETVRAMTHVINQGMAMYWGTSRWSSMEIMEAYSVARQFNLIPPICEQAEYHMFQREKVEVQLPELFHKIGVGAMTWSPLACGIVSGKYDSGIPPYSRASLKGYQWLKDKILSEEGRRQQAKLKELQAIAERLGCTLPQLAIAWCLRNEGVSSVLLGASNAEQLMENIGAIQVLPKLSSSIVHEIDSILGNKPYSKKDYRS

NADPH fluorescence slope, inactive:
Cc1ccc(NC2=NC(c3ccccc3)n3c(nc(C)cc3=O)N2)cc1 (stereo not given) 3.4e-05, CC(C)NC(=O)NC(=O)COc1cccc2c1OC(C)(C)C2 -2.9e-05, COCCOc1nc2ccccc2nc1C -2.4e-05, O=C(CSc1nnc2scc(-c3ccccc3)n12)N1CCN(Cc2ccccc2)CC1 2.7e-06, CN1CCCN(C(=O)c2cc(=O)[nH]c3ccccc23)c2nc3ccccc3nc21 -0.000122, CCOc1ccc(OCC)c(NC(=O)C2CCN(S(=O)(=O)c3cnc[nH]3)CC2)c1 -2.9e-05, CC(=O)Nc1cccc(NC(=O)CSc2nnnn2C(C)C)c1 -2.6e-05, CCc1ccc2oc(-c3cc(N)ccc3Cl)nc2c1 8.8e-06, CC(C)CCn1c(SCC#N)nc2c(sc3ccccc32)c1=O -2.4e-05, O=c1c2c(nc3nc(COc4ccccc4)[nH]n13)CCC2 -9.7e-06, CCCCC(=O)Nc1nn(CCC)c2nc3ccccc3cc12 -3.3e-05, COc1nc2ccc(C)cc2cc1-c1noc(-c2cccnc2)n1 3.8e-06, O=C(NC1CCCc2ccccc21)C1CCN(S(=O)(=O)c2cnc[nH]2)CC1 (stereo not given) -2.6e-05, CCn1cc(C2=NOC(C(=O)Nc3cc(C)nn3-c3ccccc3)C2)c(C)n1 (stereo not given) 9.7e-06, CC(C)CC(c1nnnn1C1CCCC1)N1CCN(c2ccccc2F)CC1 (stereo not given) 2e-05, Cc1cc2c(s1)c1cnn(CC(=O)NCCc3ccccc3)c(=O)c1n2C -7.6e-06, CN(C(=O)CSc1nc2c(c(=O)[nH]1)CCCC2)C1CCCCC1 4e-05, CCc1cc2c(NCCC(=O)O)ncnc2s1 1.3e-05, CC(C)(C)C(=O)Oc1cc(N)n(S(=O)(=O)c2ccccc2)n1 -5.6e-05, CC(C)CCNC(=O)NC(=O)CSc1nnc(-c2ccccc2Br)o1 2.9e-05, O=C1c2cccnc2C(O)N1Cc1ccc(F)cc1 (stereo not given) -8.5e-05, Cc1cccn2c(=O)c3cc(C#N)c(=O)n(CCCN4CCOCC4)c3nc12 -1.6e-05, Nc1cc(C(=O)O)ccc1Nc1ccccc1 -4.4e-06, CCn1c(Cc2ccc(OC)cc2)nnc1SCC(=O)Nc1cccc(C(=O)OC)c1 -1.6e-05, COCCNC(=O)c1ccc2c(c1)nc(C)n2-c1cccc(F)c1 -3.3e-05, Cc1ccc2cc(CN(CC(C)C)C(=O)C3CCCO3)c(=O)[nH]c2c1 (stereo not given) 6.7e-05, CCn1c(=S)sc2nc(C)sc21 3.2e-06, O=C(OCCCN1C(=O)c2ccccc2C1=O)c1ccco1 4.2e-05, Cc1ccc(-c2nn(C)c(=O)c3ccccc23)cc1S(=O)(=O)N1CCOCC1 -2.7e-05, OCc1nc2ccccc2n1CC(O)Cn1ccc2ccccc21 (stereo not given) -5e-05, O=C(c1cnsn1)N1CCN(c2ccccn2)CC1 -2.9e-05, Cc1ccccc1CSCC(=O)c1c(N)n(C)c(=O)n(C)c1=O 3.9e-05, CCC(=O)N1CCc2cc(OC)c(OC)cc2C1COc1ccc(C(=O)OC)cc1 (stereo not given) -2e-05, O=C(Cn1nnc(-c2cccc(C(F)(F)F)c2)n1)NC(=O)NCc1ccco1 -0.000353, CCN(CC)S(=O)(=O)c1ccc(C(=O)Oc2ccc3c(c2)OCO3)cc1 1.4e-07, COc1ccccc1NC(=O)c1ccc(NC(=O)CSc2nnnn2C)cc1 -7.2e-05, CCOc1ccc(NC(=O)CN(C)S(=O)(=O)c2cccs2)cc1 -3.3e-05, COc1ccc(-n2c(SCC(=O)Nc3ccc(C(=O)O)cc3)nnc2-c2cccs2)cc1 -0.000238, COc1cccc2cc(C(=O)Nc3cccnc3N3CCOCC3)c(=O)oc12 1.5e-05, COc1cc(NC(=O)c2cc(-n3cnnc3)ccc2Cl)cc(OC)c1 -8.2e-05

target: Muscarinic acetylcholine receptor M4 (Homo sapiens) (UniProt P08173); experiment: compounds altering M4/GIRK thallium flux, either direction, primary screen, M4 allosteric agonist project, cell-based, HEK293 M4/GIRK, BTC-AM (AID 625); settings: at 10 µM, actives lie on both sides;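 further: thallium influx through GIRK channels coupled to M4 in HEK293 cells with BTC-AM dye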
Sequence (P08173 whole entry, looked up): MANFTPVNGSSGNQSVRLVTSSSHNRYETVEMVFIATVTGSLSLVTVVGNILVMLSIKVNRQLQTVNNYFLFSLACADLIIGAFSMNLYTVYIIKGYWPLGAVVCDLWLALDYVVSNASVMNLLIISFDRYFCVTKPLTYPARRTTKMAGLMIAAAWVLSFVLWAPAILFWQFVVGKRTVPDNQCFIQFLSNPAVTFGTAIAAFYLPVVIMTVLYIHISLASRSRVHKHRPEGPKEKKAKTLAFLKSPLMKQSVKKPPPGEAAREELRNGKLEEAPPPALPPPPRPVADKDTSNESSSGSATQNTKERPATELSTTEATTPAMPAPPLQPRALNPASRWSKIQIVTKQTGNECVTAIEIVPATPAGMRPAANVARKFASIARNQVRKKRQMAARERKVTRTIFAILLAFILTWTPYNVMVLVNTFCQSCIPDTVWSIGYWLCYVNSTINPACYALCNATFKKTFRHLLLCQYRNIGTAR
Procedure, shortened: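 Assay system: HEK293 cells with M4 receptor and GIRK channels / Controls: carbachol and DMSO controls / Schedule: 1 h dye loading, 2 min kinetic read / Technique: kinetic fluorescence with BTC-AM dye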

Fluorescence slope, inactive:
Cc1ccc(NC2=NC(c3ccccc3)n3c(nc(C)cc3=O)N2)cc1 (stereo not given) 0.00472, CC(C)NC(=O)NC(=O)COc1cccc2c1OC(C)(C)C2 0.00684, COCCOc1nc2ccccc2nc1C 0.00668, O=C(CSc1nnc2scc(-c3ccccc3)n12)N1CCN(Cc2ccccc2)CC1 0.00675, CN1CCCN(C(=O)c2cc(=O)[nH]c3ccccc23)c2nc3ccccc3nc21 0.00653, CCOc1ccc(OCC)c(NC(=O)C2CCN(S(=O)(=O)c3cnc[nH]3)CC2)c1 0.00665, CC(=O)Nc1cccc(NC(=O)CSc2nnnn2C(C)C)c1 0.00495, CCc1ccc2oc(-c3cc(N)ccc3Cl)nc2c1 0.006, CC(C)CCn1c(SCC#N)nc2c(sc3ccccc32)c1=O 0.00662, O=c1c2c(nc3nc(COc4ccccc4)[nH]n13)CCC2 0.00436, CCCCC(=O)Nc1nn(CCC)c2nc3ccccc3cc12 0.00381, COc1nc2ccc(C)cc2cc1-c1noc(-c2cccnc2)n1 0.0055, O=C(NC1CCCc2ccccc21)C1CCN(S(=O)(=O)c2cnc[nH]2)CC1 (stereo not given) 0.00517, CCn1cc(C2=NOC(C(=O)Nc3cc(C)nn3-c3ccccc3)C2)c(C)n1 (stereo not given) 0.00533, CC(C)CC(c1nnnn1C1CCCC1)N1CCN(c2ccccc2F)CC1 (stereo not given) 0.00507, Cc1cc2c(s1)c1cnn(CC(=O)NCCc3ccccc3)c(=O)c1n2C 0.00662, CN(C(=O)CSc1nc2c(c(=O)[nH]1)CCCC2)C1CCCCC1 0.00553, CCc1cc2c(NCCC(=O)O)ncnc2s1 0.00669, CC(C)(C)C(=O)Oc1cc(N)n(S(=O)(=O)c2ccccc2)n1 0.00539, CC(C)CCNC(=O)NC(=O)CSc1nnc(-c2ccccc2Br)o1 0.0066, O=C1c2cccnc2C(O)N1Cc1ccc(F)cc1 (stereo not given) 0.00468, Cc1cccn2c(=O)c3cc(C#N)c(=O)n(CCCN4CCOCC4)c3nc12 0.00481, Nc1cc(C(=O)O)ccc1Nc1ccccc1 0.0056, CCn1c(Cc2ccc(OC)cc2)nnc1SCC(=O)Nc1cccc(C(=O)OC)c1 0.00613, COCCNC(=O)c1ccc2c(c1)nc(C)n2-c1cccc(F)c1 0.00562, Cc1ccc2cc(CN(CC(C)C)C(=O)C3CCCO3)c(=O)[nH]c2c1 (stereo not given) 0.00521, CCn1c(=S)sc2nc(C)sc21 0.00458, O=C(OCCCN1C(=O)c2ccccc2C1=O)c1ccco1 0.00571, Cc1ccc(-c2nn(C)c(=O)c3ccccc23)cc1S(=O)(=O)N1CCOCC1 0.0045, OCc1nc2ccccc2n1CC(O)Cn1ccc2ccccc21 (stereo not given) 0.00376, O=C(c1cnsn1)N1CCN(c2ccccn2)CC1 0.00527, Cc1ccccc1CSCC(=O)c1c(N)n(C)c(=O)n(C)c1=O 0.00961, CCC(=O)N1CCc2cc(OC)c(OC)cc2C1COc1ccc(C(=O)OC)cc1 (stereo not given) 0.00388, O=C(Cn1nnc(-c2cccc(C(F)(F)F)c2)n1)NC(=O)NCc1ccco1 0.00673, CCN(CC)S(=O)(=O)c1ccc(C(=O)Oc2ccc3c(c2)OCO3)cc1 0.00717, COc1ccccc1NC(=O)c1ccc(NC(=O)CSc2nnnn2C)cc1 0.00533, CCOc1ccc(NC(=O)CN(C)S(=O)(=O)c2cccs2)cc1 0.00617, COc1ccc(-n2c(SCC(=O)Nc3ccc(C(=O)O)cc3)nnc2-c2cccs2)cc1 0.00524, COc1cccc2cc(C(=O)Nc3cccnc3N3CCOCC3)c(=O)oc12 0.00618, COc1cc(NC(=O)c2cc(-n3cnnc3)ccc2Cl)cc(OC)c1 0.00479
